We go through twelve molecules from ChEMBL document CHEMBL1122164, “Hypolipidemic 4,5-dihydro-4-oxo-5,5-disubstituted-2-furancarboxylic acids” (1982).

Assay [1] deals with Rattus norvegicus. In words: Effect on serum Triglycerides was determined in normal rats at a dose of 0.02 (mmol/kg)/day. The assay is classed as functional. Put shortly: (§1)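 Normal rats, 8-10 per group, dosed daily for 7 consecutive days by gastric intubation with compound suspended in 2% Tween 80. Decapitated 3 h after last dose; serum triglycerides measured by semiautomated method. Result expressed as % change from vehicle control group mean; significance by two-tailed Student's t test.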

The subject of assay [2] is Rattus norvegicus. Briefly: Effect on serum Triglycerides was determined in normal rats at a dose of 0.1 (mmol/kg)/day. The assay is classed as functional. Put shortly: as §1
For assay [3], the system named is Rattus norvegicus. In words: Effect on serum Triglycerides was determined in normal rats at a dose of 0.2 (mmol/kg)/day. The assay is classed as functional. The method, boiled down:
as §1

Assay [4] concerns Rattus norvegicus. Briefly: Effect on serum Triglycerides was determined in normal rats at a dose of 1 (mmol/kg)/day. The assay is classed as functional. Put shortly:
as §1

For assay [5], the system named is Rattus norvegicus. In words: Effect on serum Triglycerides was measured on control rats at a dose of 0.05 (mmol/kg)/day. The assay is classed as functional, organism-based.
The test system of assay [6] is Rattus norvegicus. Briefly: Effect on serum Triglycerides was measured on control rats at a dose of 0.5 (mmol/kg)/day. The assay is classed as functional, organism-based.
Assay [7] has as its system Rattus norvegicus. Briefly: Effect on serum Triglycerides was measured on treated rats at a dose of 0.05 (mmol/kg)/day. The assay is classed as functional, organism-based.
In assay [8] the test system is Rattus norvegicus. In words: Effect on serum Triglycerides was measured on treated rats at a dose of 0.5 (mmol/kg)/day. The assay is classed as functional, organism-based.
The subject of assay [9] is Rattus norvegicus. In words: Effect on serum Triglycerides was determined in normal rats at a dose of 0.01 (mmol/kg)/day. The assay is classed as functional. Put shortly:
as §1

The subject of assay [10] is Rattus norvegicus. Briefly: Effect on serum Triglycerides was determined in normal rats at a dose of 0.03 (mmol/kg)/day. The assay is classed as functional. Put shortly: as §1
In assay [11] the test system is Rattus norvegicus. Briefly: Effect on serum Triglycerides levels was measured on treated rats at a dose of 0.05 (mmol/kg)/day. The assay is classed as functional, organism-based.
The test system of assay [12] is Rattus norvegicus. In words: Effect on serum Triglycerides levels was measured on treated rats at a dose of 0.5 (mmol/kg)/day. The assay is classed as functional, organism-based.
Assay [13] relates to Rattus norvegicus. Briefly: Effect on serum Triglycerides levels was measured on control rats at a dose of 0.05 (mmol/kg)/day. The assay is classed as functional, organism-based.
Assay [14] concerns Rattus norvegicus. In words: Effect on serum Triglycerides levels was measured on control rats at a dose of 0.5 (mmol/kg)/day. The assay is classed as functional, organism-based.
The subject of assay [15] is Rattus norvegicus. Briefly: Effect on serum Triglycerides was determined in normal rats at a dose of 0.005 (mmol/kg)/day. The assay is classed as functional. Put shortly:
as §1

Assay [16] relates to Rattus norvegicus. Briefly: Effect on liver weight was measured on control rats at a dose of 0.5 (mmol/kg)/day. The assay is classed as functional.
The subject of assay [17] is Rattus norvegicus. In words: Effect on liver weight was measured on treated rats at a dose of 0.05 (mmol/kg)/day. The assay is classed as functional.
The test system of assay [18] is Rattus norvegicus. Briefly: Effect on liver weight was measured on treated rats at a dose of 0.5 (mmol/kg)/day. The assay is classed as functional.
For assay [19], the system named is Rattus norvegicus. Briefly: Effect on liver weight was measured on control rats at a dose of 0.05 (mmol/kg)/day. The assay is classed as functional.

Regarding `CC1(C)OC(C(=O)O)=CC1=O`, the Change is reported as -36% in the assay with Rattus norvegicus [1], -43% with Rattus norvegicus [2], -36% in the assay with Rattus norvegicus [3] and -36% in the assay with Rattus norvegicus [4].

Turning to `COC(=O)C1=CC(=O)C(C)(c2ccccc2)O1` (centres undefined), the Change with Rattus norvegicus [1] is recorded as -34%; with Rattus norvegicus [2], -40%; with Rattus norvegicus [3] it was -40%; in the assay on Rattus norvegicus [4], -53%.

`CC1(c2ccccc2)OC(=O)C(=O)CC1=O` (centres undefined): the Change was -13% in the assay on Rattus norvegicus [1], -27% with Rattus norvegicus [2] and -31% with Rattus norvegicus [3].

On to `CC1(c2ccc(Cl)cc2)OC(C(=O)O)=CC1=O` (centres undefined), for which the values for the Change with Rattus norvegicus [1] and with Rattus norvegicus [3] were -27% and -42%, respectively.

For the molecule `CC(C)C1(c2ccccc2)OC(C(=O)O)=CC1=O` (centres undefined), the Change is -10% in the assay with Rattus norvegicus [1], -2% with Rattus norvegicus [2], -31% with Rattus norvegicus [3] and -53% with Rattus norvegicus [4].

For the molecule `O=C(O)C1=CC(=O)C2(CCCc3ccccc32)O1` (centres undefined), the Change in the assay on Rattus norvegicus [4] was -43%.

With `O=C(O)c1cccnc1`, the Serum TG with Rattus norvegicus [5] turned out to be 104 mg/dL; in the assay on Rattus norvegicus [6], 88 mg/dL; with Rattus norvegicus [7], 97 mg/dL; with Rattus norvegicus [8] it was 47 mg/dL.

In the case of `CC1(c2ccccc2)OC(C(=O)O)=CC1=O` (single isomer, unassigned; (-)) [ACIFRAN], the values for the Change in the assay on Rattus norvegicus [9], with Rattus norvegicus [10] and in the assay with Rattus norvegicus [2] were -11%, -23% and -31%, respectively.

For `CC1(c2ccccc2)OC(C(=O)O)=CC1=O` (stereo in doubt; 5b), the Serum TG in the assay on Rattus norvegicus [11] was 58 mg/dL; with Rattus norvegicus [12], 38 mg/dL; with Rattus norvegicus [13], 104 mg/dL; in the assay on Rattus norvegicus [14], 98 mg/dL.

On to `CC1(c2ccccc2)OC(C(=O)O)=CC1=O` (stereo in doubt; 5b) [ACIFRAN], for which the Change in the assay on Rattus norvegicus [15] is -23%; in the assay with Rattus norvegicus [9] it was -37%; in the assay on Rattus norvegicus [1], -40%; in the assay with Rattus norvegicus [10], -43%; in the assay with Rattus norvegicus [2], -44%; in the assay with Rattus norvegicus [3], -52%. Moreover, the Change in the assay on Rattus norvegicus [4] was -55%. The Liver weight in the assay with Rattus norvegicus [16] worked out at 10.2 g; with Rattus norvegicus [17], 8.7 g; in the assay on Rattus norvegicus [18], 10.2 g; in the assay on Rattus norvegicus [19] it was 8.5 g.

Regarding `CC1(c2ccccc2)OC(C(=O)O)=CC1=O` (stereo in doubt; (+)-5b) [ACIFRAN], the values for the Change in the assay on Rattus norvegicus [9], with Rattus norvegicus [10] and with Rattus norvegicus [2] were -39%, -29% and -38%, respectively.

Consider `CCOC(=O)C(C)(C)Oc1ccc(Cl)cc1` [CLOFIBRATE], for which the figures for the Change in the assay with Rattus norvegicus [2], with Rattus norvegicus [3] and in the assay with Rattus norvegicus [4] were -9%, -36% and -55%, respectively. The Liver weight in the assay with Rattus norvegicus [16] amounted to 9 g; in the assay on Rattus norvegicus [17] it was 8.4 g; in the assay with Rattus norvegicus [18] it was 10.7 g; in the assay with Rattus norvegicus [19], 8.5 g. In addition, the Serum TG with Rattus norvegicus [5] is 104 mg/dL; with Rattus norvegicus [6], 87 mg/dL; in the assay on Rattus norvegicus [7] it was 101 mg/dL; with Rattus norvegicus [8] it was 43 mg/dL.
